Measurements: article PMC4336584 (Chemistry & biology, 2015)
In brackets after ≈: the same amount, converted by molar mass. Read-outs that look alike come from different tables or passages of the source.

Key:
[1] = system: HCV Gt1b replicon in Huh 5-2 cells; assay: HCV antiviral assay Huh 5-2; type: cell-based; conditions: Hepatitis C virus, Huh-5-2, 96 h, read-out: HCV Huh5.2 Gt1b replicon EC50
Outline: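 Huh 5-2 cells seeded at 6.5 × 10³/well in DMEM with 250 μg/ml G418 and held 24 hr at 37°C, 5% CO2. Medium then replaced by 3-fold serial dilutions of test compound in complete DMEM without G418. After 4 days at 37°C, luciferase activity read and expressed as percent of untreated controls.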

[2] = Cytostatic assay; type: cell-based; conditions: human, Huh 5-2 cells
[3] = Solubility analysis in PBS pH 7.4; type: physicochemical; conditions: pH 7.4, aqueous buffer, kinetic from dmso stock
[4] = Plasma protein binding analysis; type: in vitro ADME; conditions: human
[5] = system: HCV Huh7 Gt1a replicon (H77); assay: HCV replicon antiviral assay, genotype 1a; type: cell-based; conditions: Hepatitis C virus, Huh-7, 72 h, read-out: HCV Huh7 Gt1a replicon EC50
Outline: (§1)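 Subgenomic replicon cells were maintained at 37°C, 5% CO2 in DMEM with 10% FBS and 250 μg/ml G418. They were seeded at 5 × 10³ cells/well without G418. Next day, serial dilutions of compound in DMEM plus 5% FBS were added for 72 hr at 37°C. HCV RNA was measured by one-step TaqMan real-time RT-PCR, with ribosomal RNA as the cell-number/cytotoxicity control. EC50 was derived from both measurements.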

[6] = system: HCV Huh7 Gt1b replicon; assay: HCV replicon antiviral assay, genotype 1b; type: cell-based; conditions: Hepatitis C virus, Huh-7, 72 h, read-out: HCV Huh7 Gt1b replicon EC50
Outline: as §1

[7] = system: HCV Huh7 Gt2a replicon (JFH-1); assay: HCV replicon antiviral assay, genotype 2a; type: cell-based; conditions: Hepatitis C virus, Huh-7, 72 h, read-out: HCV Huh7 Gt2a replicon EC50
Outline: as §1

[8] = system: HIV-1 in CD4+ HeLa cells; assay: CD4+ HeLa HIV-1 inhibitory FACS assay; type: cell-based; conditions: Human immunodeficiency virus 1, HeLa, 48 h, read-out: HIV-1 HeLa cells IC50
[9] = system: HepG2 cells stably replicating HBV; assay: HBV antiviral assay in cells stably replicating HBV; type: cell-based; conditions: Hepatitis B virus, 72 h
Outline: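 HepG2 cells stably replicating HBV were treated with test compound at 0.1, 1 or 10 μM, with DMSO as control, for 3 days. Supernatant was then removed and cells were retreated. After a further 72 hr, HBsAg and HBeAg were measured by ELISA and HBV DNA was quantified, all in cell extracts and in triplicate.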

[10] = system: Huh7 cells transfected with HBV DNA; assay: HBV antiviral assay in cells transfected with HBV DNA; type: cell-based; conditions: test/control value, day 3, 2 µM
Outline: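 Huh7 cells were transfected with HBV DNA (8 μg) in the presence of 2 μM test compound or DMSO. On day 3, de novo HBsAg in cell extracts or supernatants was quantified by ELISA in triplicate. A test/control value was calculated from these readings.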

[11] = system: HIV-1 (NL4.3 virus); assay: SCID-hu Thy/Liv mouse model of HIV-1 infection; type: in vivo, SCID-hu Thy/Liv mice; conditions: oral bi-daily 14 days, 50 or 100 mg/kg/day
Outline: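 Human fetal thymus and liver were coimplanted under the kidney capsule of male C.B-17 SCID mice aged 6–8 weeks. Implants were inoculated with NL4-3 by direct injection 18 weeks later; controls received medium. Groups of six received 50 or 100 mg/kg/day by twice-daily oral gavage from day −1 until implant collection 2 weeks post-inoculation. Implant cells were assayed for p24 (ELISA), viral RNA (bDNA) and CD3/CD4/CD8 thymocytes (flow cytometry). Results are means with SD.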

[12] = system: HIV-1 viral load; conditions: 14 days dosing, HIV/HCV co-infected patients; cited from earlier work
[13] = biological target: HCV NS5A-cyclophilin A complex (Homo sapiens, UniProt P62937); assay: biochemical
Chain of HCV NS5A-cyclophilin A complex (P62937 whole entry, one chain of several): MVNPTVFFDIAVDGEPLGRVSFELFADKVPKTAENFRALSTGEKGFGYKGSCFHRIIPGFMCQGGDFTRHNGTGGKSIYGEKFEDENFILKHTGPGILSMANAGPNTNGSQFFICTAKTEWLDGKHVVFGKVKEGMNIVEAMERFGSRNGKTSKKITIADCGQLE

[14] = system: HIV-1 (NL4.3 virus); conditions: 21 days bi-daily dosing at 100 mg/kg; ref Stoddart et al. [29]; cited from earlier work

C/C=C/C[C@@H](C)[C@@H](O)[C@H]1C(=O)N[C@@H](CC)C(=O)N(C)[C@H](C)C(=O)N(CC)[C@@H](C(C)C)C(=O)N[C@@H](C(C)C)C(=O)N(C)[C@@H](CC(C)C)C(=O)N[C@@H](C)C(=O)N[C@H](C)C(=O)N(C)[C@@H](CC(C)C)C(=O)N(C)[C@@H](CC(C)C)C(=O)N(C)[C@@H](C(C)C)C(=O)N1C [Alisporivir]
EC50 [1]: 96 ± 23 nM
CC50 at 3 days [2]: 11200 nM
solubility at 4 h [3]: 15 µM (≈ 18.2 µg/mL)
fraction unbound at 5 h, 1 µM [4]: < 0.04
EC50 [5]: 98 ± 11 nM
EC50 [6]: 76 ± 5 nM
EC50 [7]: 102 ± 8 nM
IC50 [8]: 1500 ± 240 nM
IC50 ([9]; read-out: HBV Huh7 stable HBV DNA IC50): > 10000 nM
IC50 ([9]; read-out: HBV Huh7 stable HBeAg IC50): > 10000 nM
IC50 ([9]; read-out: HBV Huh7 stable HBsAg IC50): > 10000 nM
HBV HepG2 transfected HBsAg T/C d3 at 2uM [10]: 18%
overt signs of toxicity [11]: No overt signs of toxicity
mean drop in viral load [12]: ~ 1 log
IC50 [13]: 240 ± 20 nM

COC(=O)N[C@H](C(=O)N[C@@H](Cc1ccccc1)[C@@H](O)CN(Cc1ccc(-c2ccccn2)cc1)NC(=O)[C@@H](NC(=O)OC)C(C)(C)C)C(C)(C)C [atazanavir]
viral RNA reductions [14]: 1–4 log10

O=C1Nc2ccc(Cl)cc2[C@@](C#CC2CC2)(C(F)(F)F)O1 [efavirenz]
viral RNA reductions [14]: 1–4 log10

Nc1nc(=O)n([C@@H]2CS[C@H](CO)O2)cc1F [emtricitabine]
viral RNA reductions [14]: 1–4 log10

Cc1ccnc2c1NC(=O)c1cccnc1N2C1CC1 [nevirapine]
viral RNA reductions [14]: 1–4 log10
